What was measured:
[1] = Host cell toxicity in the high-content imaging assay; format: cell-based; conditions: mouse
[2] = system: T. cruzi CA-I/72 amastigotes; format: cell-based, Trypanosoma cruzi
In short: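 Test compound in DMSO acoustically spotted into 384-well plates. C2C12 mouse […] (500/well) and CA-I/72 T. cruzi (7500/well; strain kept by weekly C2C12 coculture passage) added together, 72 h at 37 °C, 5% CO2. Fixed in 4% paraformaldehyde/PBS, DAPI 5 μg/mL 1 h, imaged at 10×. Automated host and parasite nuclei counts fitted to CC50 and EC50 curves; SI = CC50/EC50.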

[3] = system: T. cruzi intracellular parasite; conditions: cited from earlier work
trypanothione reductase = conditions: cited from earlier work

Row | Compound | CC50 at 72 h [1] | SI (Selectivity Index = CC50/EC50) ([2]; CC50 C2C12 / EC50 T. cruzi CA-I/72) | EC50 ([2]; Trypanosoma cruzi, C2C12, 72 h, read-out: EC50, inhibition of T. cruzi amastigote replication) | activity against the intracellular parasite in vitro [3] | inhibition of trypanothione reductase (trypanothione reductase)
1 | O=C(Cn1ccnc1[N+](=O)[O-])NCc1ccccc1 [Benznidazole] | > 50 µM | >22 | 2.2 ± 0.0013 µM | – | –
2 | C=C1C(=O)[C@H]2O[C@]23C[C@H]2CC(C)(C)[C@H](O)[C@H]2[C@]13C [hypnophilin] | – | – | – | showed activity | potent inhibitor

Reference: publication PMC8908367 (ACS Omega, 2022)
